PubChem BioAssay AID2830 (NMMLSC, 2010)
pEC50: −log10 of the molar value. Active and inactive are the calls of the source.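 The calls were made as follows: active = toxic dose over resistance-reversal dose ratio above 10, when the toxic dose is under 15 µM; inactive = the rest.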

Test system: Igrov ABCG2 cells + mitoxantrone, trypan blue viability, 3 d
Assay: ABCG2-mediated chemoresistance reversal and toxicity – Igrov cells, one SAR set, orthogonal assay for ABC transporter inhibitor project, SAR follow-up (AID 2830)
Conditions: for CC50: measured here: toxicity without chemotherapeutic (TD50)
How it was run: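 Also added: mitoxantrone as chemotherapeutic selective agent, fixed concentration / Test system: Igrove cells with ABCG2 / Input: 100,000 cells per mL / Dosing: compound at 1–100 µM / Times: 3-day compound exposure alongside mitoxantrone / Technique: trypan blue counts by microscopy / Read-out: compound concentration halving cell viability under mitoxantrone (CR50)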

SMILES | EC50 | CC50 [µM] | pEC50
CC1=NN(c2ccc([N+](=O)[O-])cc2)C(=O)/C1=C/N(C)C | 54.4 µM (inactive) | 78.4 | –
COc1ccc(-c2nn(-c3ccccc3)cc2/C=C/C(=O)N2CCN(c3ccccn3)CC2)cc1 | – | > 100 | 5.91
Cc1nc2cc(-c3cccc(F)c3)nn2c(N2CCN(C(=O)c3ccco3)CC2)c1C | – | > 100 | 6.38
N#Cc1ccc(-c2ccc(OCC(=O)NCCc3ccccc3)cc2)cc1 | – | > 100 | 5.33
CCOC(=O)c1c(NC(=O)CSc2ncccn2)sc2c1CCN(Cc1ccccc1)C2 | 0.117 µM (inactive) | 2.61 | –
O=[N+]([O-])c1ccc(Nc2nc(Cl)nc(NCCO)n2)cc1 | 55.5 µM (inactive) | > 100 | –
CCOC(=O)c1cccc(NC(=O)c2cnc3ccccc3n2)c1 | 17.5 µM (inactive) | 67.8 | –
COc1ccc(/C=N/NC(=O)c2cccnc2)cc1CN1CCN(c2ccc(F)cc2)CC1 | 8.71 µM (inactive) | 15.4 | –
CCCCn1c(O)c(N=Nc2ccccn2)c2ccccc21 | 3.73 µM (inactive) | 7.62 | –
CCN(CC)P(=O)(Nc1cccc(C(F)(F)F)c1)c1ccc(N(C)C)cc1NC(=O)c1ccco1 (stereo not given) | 2.31 µM (inactive) | 19.8 | –
CCCCN(C)C1=CC2=CC(=C(C#N)C#N)CCC2CC1 (stereo not given) | – | 67.8 | 5.24
O=[N+]([O-])c1ccccc1-c1nc(-c2ccc(Br)o2)no1 | 15.6 µM (inactive) | 23.2 | –
COC(=O)c1ccc(C(C(=O)NC2CCCCC2)N(Cc2ccccc2)C(=O)Cc2cccs2)cc1 (stereo not given) | – | > 100 | 5.05
CNc1nc2cc([N+](=O)[O-])c([N+](=O)[O-])cc2nc1NC | 5.77 µM (inactive) | 7.32 | –
Cc1cc(C)c(C#N)c(SCc2c(F)cccc2[N+](=O)[O-])n1 | 18.3 µM (inactive) | > 100 | –
